# Bioassay records from PubChem.
# mABHD4 FP = inhibitors of mouse ABHD4; Q8VD66; purified mABHD4, FP-Rh probe fluorescence polarization; inhibition, % at 8.92 µM; 370,000 tested, 0.54% active;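 active means inhibition exceeding the mean over every tested compound plus 3 SD, cut at about 30% in these data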
#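 Doses – 8.92 µM, single dose · Material – wild-type mouse ABHD4 protein · Replication – single well per compound (singlicate) · Measure – percent inhibition of probe binding, normalized to plate controls · Schedule – 45 min compound pre-incubation plus 60 min probe step, 25 °C · Detection – fluorescence polarization with parallel and perpendicular emission, 525/598 nm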
# TCR CD3 inh = human TCR-CD3 binding inhibition; TAMRA-labeled TCR probe fluorescence, biochemical; inhibition, % at 9.4 µM; 360,000 tested, 0.37% active; in the data active means inhibition above about 19%;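 further: recombinant mutant TCR 2C K166C tagged with TAMRA read by polarization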
# HTRA1 inh = inhibitors of human serine peptidase HTRA1; Q92743; recombinant HTRA1, FP-rhodamine activity-based probe, fluorescence polarization; inhibition, % at 5.96 µM; 340,000 tested, 0.5% active; AID 504803; in the data active means inhibition above about 36%
# Tn7 DDE FP = disrupts Tn7 cyclic peptide binding to fibrin D-Dimer-E complex. inhibition, % at 8.3 µM. FP displacement of FITC-Tn7 peptide from fibrin DD(E); 0% = median of compound wells per plate. P02675. 370,000 tested, 0.13% active;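 active means inhibition above the mean of compounds falling within the control limits plus 3 SD of them, cut at about 14% in these data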
#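 system = human fibrin DD(E) protein | quantity = DD(E) 2 µM final | medium = Tris/NaCl/CaCl2 buffer, pH 7.8 | also added = labelled Tn7 tracer, 0.1 µM | compound dosing = single point at 8.3 µM | timing = compound with protein 10 min, then 3 h after probe, room temperature | signal = FP measurement | benchmarks = Aha-Tn7 high control | repeats = one replicate per compound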
# SIAE inh = human SIAE inhibition, primary screen | Q9HAT2 | AID 1053197 | inhibition, % at 9.66 µM | SIAE FP-Rh probe binding, fluorescence polarization | 370,000 tested, 0.69% active;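 active means inhibition above a cutoff: mean of compounds within the control limits plus 3 SD of those, cut at about 17% in these data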
# Target sequence (Q9HAT2 whole entry, looked up): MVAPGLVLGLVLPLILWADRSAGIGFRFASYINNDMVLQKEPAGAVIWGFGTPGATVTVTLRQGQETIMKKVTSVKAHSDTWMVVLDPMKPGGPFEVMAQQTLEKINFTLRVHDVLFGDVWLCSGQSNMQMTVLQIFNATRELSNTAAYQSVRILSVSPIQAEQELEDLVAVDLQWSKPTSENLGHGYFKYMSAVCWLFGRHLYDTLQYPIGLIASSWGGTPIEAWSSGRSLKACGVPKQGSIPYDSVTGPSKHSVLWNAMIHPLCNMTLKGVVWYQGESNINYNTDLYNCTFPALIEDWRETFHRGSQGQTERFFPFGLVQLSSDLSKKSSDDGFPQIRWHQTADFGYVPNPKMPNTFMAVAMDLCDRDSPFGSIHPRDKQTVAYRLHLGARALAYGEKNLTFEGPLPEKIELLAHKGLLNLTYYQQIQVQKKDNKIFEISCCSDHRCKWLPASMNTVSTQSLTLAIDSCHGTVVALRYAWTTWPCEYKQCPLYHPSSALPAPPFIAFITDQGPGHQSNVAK
# Tn6 DDE FP = inhibitors of Tn6 peptide binding to human fibrin DD(E); P02675; Fibrin DD(E) TRITC-Tn6 fluorescence polarization displacement; inhibition, % at 8.3 µM; 370,000 tested, 0.21% active; AID 720509;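 active means inhibition above a per-campaign cutoff: mean of compounds within control limits plus 3 SD, cut at about 15% in these data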
# SIAE confirm = human SIAE inhibition, confirmation. inhibition, % at 9.66 µM. SIAE FP-Rh activity-based probe, fluorescence polarization. shares compounds with SIAE inh. 2,300 tested, 13% active;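 active means mean inhibition of the replicates above the hit cutoff set in the primary screen, cut at about 17% in these data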;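 further: inhibitors lower polarization as more probe stays unbound to SIAE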
# Numbers stand for hits; – = inactive; · = no result given. Only some compounds are listed: those with a hit (about 1.8% of all), similar ones and a draw of the others.
SMILES,mABHD4 FP,TCR CD3 inh,HTRA1 inh,Tn7 DDE FP,SIAE inh,Tn6 DDE FP,SIAE confirm
C[C@@H](c1ccccc1)N1C[C@@H](COCc2ccccc2)Oc2cc(N3CC[C@@H](N(C)C)C3)ccc2S1(=O)=O,–,–,·,–,17.6,–,–
C=CCN1[C@H](C)COc2cc(N3CCCC3)ccc2S1(=O)=O,–,·,·,–,–,–,·
O=[N+]([O-])c1ccc(N/N=C/c2ccccc2O)cc1,–,–,–,–,40.2,–,–
COc1cccc(Nc2nc(CN)cs2)n1,–,–,·,–,22,–,–
COc1ccc(S(=O)(=O)Nc2ccccc2)cc1,–,–,–,–,–,–,·
C=CCN1C(=O)[C@H](CC(=O)NCC2CCCCC2)[C@@]2(C(=O)OCC)CCCC=C12,–,·,·,–,–,–,·
O=C(C=Cc1ccccc1)c1cc(Br)ccc1O,–,–,–,–,–,–,·
CCC(C)NC(=O)CS(=O)Cc1nc(-c2cccc(C)c2)oc1C (configuration not stated),–,–,–,–,25,–,–
COc1ccc(-c2nnc(SCC(=O)NN=C(C)c3cccc4ccccc34)n2-c2ccc(C)cc2)cc1,–,·,·,–,–,–,·
O=C([C@@H]1C[C@H]1c1ccccc1)N1CC[C@H]2[C@H](CCCN2Cc2ccc(F)cc2)C1,–,·,·,–,–,–,·
Cc1ccn2c(Nc3ccccc3C)c(-c3ccccn3)nc2c1,–,–,–,–,18.0,–,–
Nc1ccc(OCc2ccccc2)cc1[N+](=O)[O-],–,–,–,–,–,–,·
COC(=O)C[C@H]1CC[C@@H]2[C@@H](COc3ccc(NC(=O)Nc4ccccc4OC)cc3C(=O)N2C)O1,–,·,·,–,–,–,·
Cc1ccc(NC(=O)c2ccc(S(=O)(=O)N(C)c3ccccc3)cc2)cc1S(=O)(=O)N1CCOCC1,–,–,–,–,18.3,–,–
COc1ccc(-c2cccc3[nH]c4c(c23)CCN2C(=O)[C@H]3[C@H](C)ON(C)[C@H]3C[C@@H]42)cc1,–,–,·,–,–,–,·
COC(=O)C1CN(C2CCCC2)CCS(=O)(=O)N1Cc1ccc(OC)cc1 (configuration not stated),–,·,·,–,–,–,·
C[C@H]1[C@@H](OC(=O)Nc2ccc(C(F)(F)F)cc2)CC[C@@]23CCCN2C(=O)CCC[C@@H]13,–,·,·,–,–,–,·
Cc1ccccc1NC(=O)COC(=O)C1(C)CC1(Cl)Cl (configuration not stated),–,–,–,–,18.7,–,–
CN(C)C1=NCCN1CCCC1CCCCC1,–,–,–,–,–,–,·
O=S(=O)(NCc1ccco1)c1ccccc1Br,–,–,–,–,20,–,–
CSCc1cc(N2CCCC2)nc(-c2ccccc2)n1,–,–,–,–,18.5,–,–
O=C(Cc1nnc(NC(=O)c2ccccc2)s1)N/N=C/c1ccc(O)cc1,–,–,–,–,–,–,·
Clc1ccc(Nc2nc(C3CC3)cs2)cc1,–,–,–,–,20,–,–
O=C1NCCCc2c1oc1ccc(O)cc21,–,–,–,–,–,–,·
COC(=O)[C@]12C[C@H](CC(=O)NCc3ccc(C)o3)C(=O)N(CCc3ccc(OC)c(OC)c3)C1=C[C@H](C1CCCC1)O[C@@H]2C,–,·,·,–,–,–,·
SMILES,mABHD4 FP,TCR CD3 inh,HTRA1 inh,Tn7 DDE FP,SIAE inh,Tn6 DDE FP,SIAE confirm
CC1(C)CC(=O)c2cc(N=C/C(C(=O)c3ccccc3)=C(\O)c3ccccc3)c(=O)oc2C1,–,–,–,–,17,–,–
O=C(OCc1cn(Cc2cccc(Cl)c2)nn1)N1CCCC1,–,·,·,–,–,–,·
Brc1ccc2nc(-c3ccncc3)c(NC3CCCC3)n2c1,–,–,–,–,19.4,–,–
COc1ccc(NC(=O)c2ccc(S(=O)(=O)N(C)c3ccccc3)cc2)cc1S(=O)(=O)N1CCOCC1,–,–,–,–,–,–,·
COC(=O)C1CN(Cc2ccc(F)cc2)CCS(=O)(=O)N1Cc1ccc(OC)cc1 (configuration not stated),–,·,·,–,–,–,·
CC(c1ccc(NC(=O)OC(C)(C)C)cc1)c1cn(C)c2ccccc12 (configuration not stated),–,·,·,–,–,–,·
COc1cc(/C=N\NC(=O)c2ccc(-c3ccccc3)cc2)cc(OC)c1OC(C)=O,–,–,–,–,22.9,–,–
COc1ccc(C(c2ccc(OC)cc2)N2CCN(C(=O)c3noc(C)c3[N+](=O)[O-])CC2)cc1,–,·,·,–,–,–,·
O=C(Nc1ccncc1)C1CCN(S(=O)(=O)c2cccc(C(F)(F)F)c2)CC1,–,–,–,–,18.2,–,–
COc1ccccc1NC(=O)c1cc2c(CO)cnc(C)c2oc1=Nc1cc(OC)c(OC)c(OC)c1,–,–,–,–,18.5,–,–
CCCCN1CCN=C1N(C)C,–,–,–,–,17,–,–
COc1ccc(N2CCN(C(=O)CSc3nnnn3C3CC3)CC2)cc1,–,–,–,–,19.5,–,–
CCC(=O)Nc1sccc1C(=O)OC,·,·,–,·,·,·,·
Cc1noc(C)c1COC(=O)c1csc2c1CCC(C)C2 (configuration not stated),–,–,–,–,20.1,–,–
COc1ccc(OC)c2c1C(=O)c1ccccc1C2=O,–,–,·,–,23.6,–,–
CN1/C(=C\C=O)C(C)(C)c2ccccc21,–,–,–,–,–,–,·
COc1ccc(C(=O)CCNc2ccc3c(c2)OCCO3)cc1,–,–,–,–,18.4,–,–
